We go through five compounds from ChEMBL document CHEMBL3286267, “Discovery of MK-4409, a Novel Oxazole FAAH Inhibitor for the Treatment of Inflammatory and Neuropathic Pain” (ACS Med Chem Lett, 2014).

Broadly, the IC50 is the concentration needed to halve the response being measured. The term Ki denotes the dissociation constant of the complex between target and ligand, obtained from inhibition or displacement. A higher Ki goes with weaker binding. In general, EC50 refers to the midpoint of the concentration-response curve. Low values mean higher potency in that assay, high ones lower potency in that assay. One may read the half-life as the time needed for the level to fall by half in the phase considered. One may read the solubility as how much of the substance goes into solution per volume. The bioavailability is dose-corrected exposure relative to a reference, in per cent. A low value points to poor availability.

Molecules are shown by their SMILES. Values after ≈ are worked out from the molar mass of the structure shown. Active and inactive are the calls of the source.

The subject of data set [1] is Rattus norvegicus. Briefly: Antiallodynic activity in Harlan rat spinal nerve ligation model of neuropathic pain assessed as reversal of allodynia at 21 mg/kg, po. It is filed as functional, organism-based. More on the design: dose 21 mg/kg. The essentials: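 Rat spinal nerve ligation model of neuropathic pain, scored as percent reversal of allodynia after dosing. A rota-rod test run alongside served as a counterscreen for motor impairment.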

In data set [2] the test system is Rattus norvegicus. The experiment in a line: Analgesic activity in Sprague-Dawley rat complete Freund's adjuvant-induced inflammatory pain model assessed as reversal of mechanical allodynia at 2 mg/kg/day, ip measured up to 5 days. In kind it is functional, organism-based. Summed up:
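Inflammatory pain induced in rats by intraplantar injection of complete Freund's adjuvant into the hind paws. Mechanical allodynia was followed under a chronic repeated-dosing paradigm across several days to check for loss of antinociception (tachyphylaxis).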

Data set [3] has as its target T1, Fatty-acid amide hydrolase 1 (Rattus norvegicus, UniProt P97612).
T1 sequence (P97612 whole entry): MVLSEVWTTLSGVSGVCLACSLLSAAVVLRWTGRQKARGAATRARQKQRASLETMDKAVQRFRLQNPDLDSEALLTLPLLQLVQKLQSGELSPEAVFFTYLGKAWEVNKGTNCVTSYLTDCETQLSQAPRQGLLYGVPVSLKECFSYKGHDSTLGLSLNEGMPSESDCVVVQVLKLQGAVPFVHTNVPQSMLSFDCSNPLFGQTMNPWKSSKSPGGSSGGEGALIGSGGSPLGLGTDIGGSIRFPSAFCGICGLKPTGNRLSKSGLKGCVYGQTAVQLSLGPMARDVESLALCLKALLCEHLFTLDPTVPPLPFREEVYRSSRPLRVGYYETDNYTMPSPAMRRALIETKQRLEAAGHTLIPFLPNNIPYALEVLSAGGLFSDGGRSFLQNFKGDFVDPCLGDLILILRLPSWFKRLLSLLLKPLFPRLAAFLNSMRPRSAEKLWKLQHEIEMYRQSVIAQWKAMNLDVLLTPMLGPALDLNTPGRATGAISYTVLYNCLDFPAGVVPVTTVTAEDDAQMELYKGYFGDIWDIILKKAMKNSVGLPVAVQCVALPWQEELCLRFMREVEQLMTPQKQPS
Briefly: Inhibition of rat FAAH lysate using AMCAA as substrate by fluorescence assay. The essentials:
(§1)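 In vitro assays, with values reported as the average of at least three duplicates.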

The target of data set [4] is Voltage-gated inwardly rectifying potassium channel KCNH2 (Homo sapiens, UniProt Q12809). Briefly: Displacement of [35S]MK-499 from human ERG. The essentials: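 hERG K+ channel binding assay measuring displacement of the radiolabelled channel blocker [35S]MK-499. Values are averages of at least three duplicates.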
Data set [5] is described as follows: Inhibition of human vesicular monoamine transporter. The essentials: as §1
Data set [6] concerns Rattus norvegicus. The experiment in a line: Dose normalized AUC in rat at 1 mg/kg, iv and 1 to 2 mg/kg, po. Particulars: in vivo. It is filed as ADME, organism-based. Summed up: (§2)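 Rat PK given 1 mg/kg iv in DMSO/PEG400/H2O 20/60/20 and 2 mg/kg po in either Imwitor/Tween 1/1 or PEG400/Tween80/H2O 40/10/50. Half-life, clearance, volume of distribution, dose-normalized AUC (AUCN) and oral bioavailability were derived.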

Data set [7] is described as follows: Half life in rat at 1 mg/kg, iv and 1 to 2 mg/kg, po. In kind it is ADME, organism-based. The following applies: in vivo. The essentials: as §2
Data set [8] in a line: Clearance in rat at 1 mg/kg, iv and 1 to 2 mg/kg, po. In kind it is ADME, organism-based. The following applies: in vivo. The essentials: as §2
Data set [9] is described as follows: Volume of distribution at steady state in rat at 1 mg/kg, iv and 1 to 2 mg/kg, po. In kind it is ADME, organism-based. The following applies: in vivo, read-out: Vdss. Summed up:
as §2

The nature of data set [10]: Solubility in fasted state simulated intestinal fluid. It is filed as ADME.
Data set [11] in a line: Bioavailability in rat at 1 mg/kg, iv and 1 to 2 mg/kg, po. The following applies: in vivo. In kind it is ADME, organism-based. Summed up:
as §2

Data set [12] addresses T2, Fatty-acid amide hydrolase 1 (Homo sapiens, UniProt O00519).
T2 sequence (O00519 whole entry): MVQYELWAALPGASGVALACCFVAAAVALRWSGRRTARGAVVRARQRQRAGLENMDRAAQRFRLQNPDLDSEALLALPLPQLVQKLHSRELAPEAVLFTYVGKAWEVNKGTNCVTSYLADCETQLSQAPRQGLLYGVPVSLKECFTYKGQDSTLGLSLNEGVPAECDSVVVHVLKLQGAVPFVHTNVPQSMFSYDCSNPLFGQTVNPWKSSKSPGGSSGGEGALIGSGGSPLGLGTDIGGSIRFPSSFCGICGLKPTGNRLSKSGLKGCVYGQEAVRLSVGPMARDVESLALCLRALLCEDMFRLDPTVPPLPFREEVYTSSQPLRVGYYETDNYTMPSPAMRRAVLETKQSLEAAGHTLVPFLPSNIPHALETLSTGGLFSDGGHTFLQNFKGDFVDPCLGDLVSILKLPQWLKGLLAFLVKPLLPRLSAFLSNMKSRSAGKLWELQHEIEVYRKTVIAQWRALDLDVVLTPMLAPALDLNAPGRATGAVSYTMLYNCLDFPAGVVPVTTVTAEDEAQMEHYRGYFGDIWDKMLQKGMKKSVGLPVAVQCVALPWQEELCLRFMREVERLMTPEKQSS
Briefly: Inhibition of human FAAH lysate using AMCAA as substrate by fluorescence assay. The essentials: as §1

For data set [13], the system named is Rattus norvegicus. Briefly: Analgesic activity in Sprague-Dawley rat complete Freund's adjuvant-induced inflammatory pain model assessed as reversal of mechanical allodynia at 30 mg/kg, po single dose measured after 1 hr. In kind it is functional. The essentials: (§3)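 Inflammatory pain induced in rats by intraplantar injection of complete Freund's adjuvant into the hind paw. Mechanical allodynia was assessed at 1 and 3 h after a single oral dose. For each rat, percent reversal = (postdose – predose)/(preinjury – predose), averaged over n = 6.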

In data set [14] the test system is Rattus norvegicus. The experiment in a line: Analgesic activity in Sprague-Dawley rat complete Freund's adjuvant-induced inflammatory pain model assessed as reversal of mechanical allodynia at 10 mg/kg, po single dose measured after 1 hr. In kind it is functional. The essentials:
as §3

Data set [15] relates to Rattus norvegicus. The experiment in a line: Analgesic activity in Sprague-Dawley rat complete Freund's adjuvant-induced inflammatory pain model assessed as reversal of mechanical allodynia at 30 mg/kg, po single dose measured after 3 hrs. In kind it is functional. Summed up:
as §3

The subject of data set [16] is Rattus norvegicus. Briefly: Analgesic activity in Sprague-Dawley rat complete Freund's adjuvant-induced inflammatory pain model assessed as reversal of mechanical allodynia at 10 mg/kg, po single dose measured after 3 hrs. It is filed as functional. Summed up:
as §3

Chain of Voltage-gated inwardly rectifying potassium channel KCNH2 (Q12809 whole entry): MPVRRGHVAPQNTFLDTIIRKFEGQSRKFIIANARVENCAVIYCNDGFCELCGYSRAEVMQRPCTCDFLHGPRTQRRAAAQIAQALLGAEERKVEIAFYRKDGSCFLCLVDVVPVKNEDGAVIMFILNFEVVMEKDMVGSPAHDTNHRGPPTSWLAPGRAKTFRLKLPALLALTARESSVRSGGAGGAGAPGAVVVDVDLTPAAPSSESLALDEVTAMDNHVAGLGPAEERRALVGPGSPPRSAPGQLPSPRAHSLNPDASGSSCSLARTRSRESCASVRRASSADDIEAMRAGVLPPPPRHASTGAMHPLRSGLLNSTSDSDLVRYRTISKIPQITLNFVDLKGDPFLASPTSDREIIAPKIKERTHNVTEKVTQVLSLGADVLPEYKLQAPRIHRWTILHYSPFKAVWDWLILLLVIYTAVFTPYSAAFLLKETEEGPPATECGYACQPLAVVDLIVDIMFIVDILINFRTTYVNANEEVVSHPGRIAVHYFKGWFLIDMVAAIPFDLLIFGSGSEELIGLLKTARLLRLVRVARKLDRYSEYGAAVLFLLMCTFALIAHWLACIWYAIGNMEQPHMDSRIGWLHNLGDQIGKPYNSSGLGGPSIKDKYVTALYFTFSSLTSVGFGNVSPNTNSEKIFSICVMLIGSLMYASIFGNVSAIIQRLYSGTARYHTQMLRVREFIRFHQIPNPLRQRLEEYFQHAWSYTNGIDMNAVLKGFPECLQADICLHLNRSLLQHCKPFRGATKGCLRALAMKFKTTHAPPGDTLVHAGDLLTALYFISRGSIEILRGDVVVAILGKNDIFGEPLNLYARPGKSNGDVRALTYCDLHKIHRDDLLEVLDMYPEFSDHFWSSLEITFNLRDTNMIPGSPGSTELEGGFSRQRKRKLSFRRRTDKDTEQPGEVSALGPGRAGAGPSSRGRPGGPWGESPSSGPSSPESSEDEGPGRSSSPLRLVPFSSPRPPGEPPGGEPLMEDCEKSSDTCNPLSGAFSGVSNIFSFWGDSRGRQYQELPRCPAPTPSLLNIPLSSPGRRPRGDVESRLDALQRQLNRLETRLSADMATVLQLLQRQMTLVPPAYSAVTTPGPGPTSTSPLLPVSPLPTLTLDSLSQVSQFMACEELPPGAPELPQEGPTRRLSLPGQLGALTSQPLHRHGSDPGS

For `NC(=O)c1cccc(-c2cccc(OC(=O)NC3CCCCC3)c2)c1`, the outcome with Rattus norvegicus [1] was Active.

For `Cc1c(C(=O)c2cccc3ccccc23)c2cccc3c2n1[C@H](CN1CCOCC1)CO3`, the outcome in the data set on Rattus norvegicus [2] was inactive.

`CS(=O)(=O)c1ccc(-c2nn(-c3ccc(F)cc3)cc2Sc2ccc(Cl)cc2)cc1`: in data set [3], the half-maximal inhibitory concentration (IC50) came to 0.006 µM. This compound returned a Ki in [4] of 0.637 µM. The same compound showed an EC50 in [5] of 0.363 µM. In addition, the AUC/dose with Rattus norvegicus [6] was found to be 1.06 µM·kg·h/mg. Also, the half-life in data set [7] is 1.79 h. For the same compound, the clearance in [8] was found to be 34 mL/min/kg. In addition, the Vd in [9] was 8.4 L/kg. In [10], this compound gave a solubility of 3 µg/mL (≈ 6.54 µM). The bioavailability in data set [11] is 100%.

As for `CC(C)(O)c1cnc(-c2nn(-c3ccc(F)cc3)cc2Sc2ccc(Cl)cc2)cn1`, the values for the half-maximal inhibitory concentration (IC50) in data set [12] and in data set [3] were 0.032 µM and 0.01 µM, respectively. In data set [4], this compound returned an inhibition constant Ki of 0.74 µM. For the same compound, in [5], the EC50 is 1.16 µM. The compound further had an AUC/dose in the data set with Rattus norvegicus [6] of 1.07 µM·kg·h/mg. Also, the half-life in data set [7] was 4.9 h. In addition, the clearance in data set [8] was found to be 33.8 mL/min/kg. Also, the Vd in data set [9] was found to be 15.8 L/kg. The Activity with Rattus norvegicus [13] came to 58%; in the data set on Rattus norvegicus [14], 42%; with Rattus norvegicus [15], 40%; in the data set with Rattus norvegicus [16], 38%. Further, the bioavailability in data set [11] amounted to 96%.

`CS(=O)(=O)c1ccc(-c2nc(-c3ccc(F)cc3)oc2Sc2ccc(Cl)cn2)cc1` registered a half-maximal inhibitory concentration (IC50) in [3] of 0.021 µM. The Ki in [4] worked out at 2.5 µM. Besides, the 50% effective concentration (EC50) in data set [5] is 14 µM. In addition, the values for the Activity with Rattus norvegicus [14] and with Rattus norvegicus [16] were 46% and 44%, respectively.
